ABHD5 PLIN5 PPI – blocks binding of human ABHD5 to perilipin-5 | Q00G26+Q8WTS1 | Split G. princeps luciferase complementation, luminescence, 4 h | inhibition, % at 4 µM | 360,000 compounds, 0.78% hits;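 active = inhibition above the mean inhibition across every tested compound plus 3 SD, cut at about 22% in these data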;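 note: 0% = DMSO only wells and the 100% control is not disclosed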
Granule exo inh – lytic granule exocytosis inhibition; TALL-104 LAMP-1 surface exposure, flow cytometry; cells stimulated with thapsigargin and PMA; inhibition, % at 10 µM; 360,000 compounds, 0.66% hits; AID 651702;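 active = inhibition above about 55%, limit read from the data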
PfGluPho inh – PfG6PD (Plasmodium falciparum) enzyme inhibition. PfGluPho enzyme, NADPH resazurin-diaphorase fluorescence. inhibition, % at 20 µM. 350,000 compounds, 0.78% hits;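 active = inhibition reaching at least a set limit at 20 µM in the primary screen, cut at about 59% in these data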;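 note: 0% = DMSO wells with substrate and 100% = DMSO wells lacking glucose-6-phosphate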
HKDC1 inhibitor – blocks human hexokinase HKDC1 activity. 340,000 compounds, 0.16% hits. recombinant HKDC1, G6PDH/diaphorase resazurin coupled fluorescence. Q2TB90. inhibition, % at 20 µM;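 active = inhibition above about 35% when tested at 20 µM, limit read from the data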;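 note: plate controls were DMSO wells with enzyme for no effect and DMSO wells lacking enzyme for full effect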
Target sequence (Q2TB90 whole entry, looked up): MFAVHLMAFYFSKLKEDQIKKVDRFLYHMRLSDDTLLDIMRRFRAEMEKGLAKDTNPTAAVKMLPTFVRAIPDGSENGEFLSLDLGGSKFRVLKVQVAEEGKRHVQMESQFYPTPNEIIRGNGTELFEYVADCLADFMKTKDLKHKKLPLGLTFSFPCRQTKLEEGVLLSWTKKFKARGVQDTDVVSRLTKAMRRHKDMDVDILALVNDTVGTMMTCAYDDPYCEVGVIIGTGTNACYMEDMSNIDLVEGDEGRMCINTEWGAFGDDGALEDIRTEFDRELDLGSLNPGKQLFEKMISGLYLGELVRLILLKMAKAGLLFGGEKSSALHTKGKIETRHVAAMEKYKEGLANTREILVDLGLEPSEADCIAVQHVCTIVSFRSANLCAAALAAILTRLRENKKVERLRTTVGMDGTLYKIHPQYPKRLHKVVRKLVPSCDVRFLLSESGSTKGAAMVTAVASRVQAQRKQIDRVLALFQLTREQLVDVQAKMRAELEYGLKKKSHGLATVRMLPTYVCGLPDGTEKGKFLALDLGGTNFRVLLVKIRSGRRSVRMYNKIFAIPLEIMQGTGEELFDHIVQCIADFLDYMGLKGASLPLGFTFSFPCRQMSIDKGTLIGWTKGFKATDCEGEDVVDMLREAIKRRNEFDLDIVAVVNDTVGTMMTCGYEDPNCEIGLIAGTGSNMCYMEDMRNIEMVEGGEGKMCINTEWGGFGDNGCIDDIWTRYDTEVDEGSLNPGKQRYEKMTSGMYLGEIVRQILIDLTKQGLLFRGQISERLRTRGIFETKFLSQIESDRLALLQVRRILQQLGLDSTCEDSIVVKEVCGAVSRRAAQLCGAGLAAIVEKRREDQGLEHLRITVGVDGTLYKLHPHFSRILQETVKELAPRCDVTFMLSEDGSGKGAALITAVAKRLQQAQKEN
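Material – in-house recombinant HK5 (HKDC1) enzyme · Quantity – HKDC1 at 5 µg/mL · Buffer or medium – pH 8.0 Tris buffer with 10 mM MgCl2 · Reagent – glucose with 1 mM ATP · Dosing – single 20 µM dose · Times – reaction time 90 min, room temperature, protected from light · Technique – resorufin fluorescence at 613 nm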
HKDC1 act conf2 – HKDC1 (human) activation, single-dose confirmed. shares compounds with HKDC1 inhibitor. recombinant HKDC1, G6PDH/diaphorase resazurin fluorescence; stronger effect = lower value. inhibition, % at 20 µM. 740 compounds, 14% hits;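 active = inhibition at or below a set negative limit, negative inhibition meaning the enzyme was activated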
Starred values were filed as active, the others as inactive; x = no result given. Shown are actives, neighbours in structure and some others; about 2.2% of the full set was active somewhere.

SMILES | ABHD5 PLIN5 PPI | Granule exo inh | PfGluPho inh | HKDC1 inhibitor | HKDC1 act conf2
Cc1ccc2cc(CCNC(=O)c3ccc(S(=O)(=O)N4CCCCC4)cc3)c(=O)[nH]c2c1 | -4 | 7 | 45 | 40* | 40
Cc1cc(C)n2nc(SCc3nnc(SCc4ccccc4Cl)s3)nc2n1 | 9 | -4 | 19 | 41* | 43
COc1ccc(C(=O)N/C(=C\c2ccco2)C(=O)OCc2ccco2)cc1 | 4 | -8 | -11 | 10 | x
O=C(O)c1cc(O)c2c(c1)[C@@H]([C@H]1c3cc(C(=O)O)cc(O)c3C(=O)c3c(O[C@@H]4O[C@H](CO)[C@@H](O)[C@H](O)[C@H]4O)cccc31)c1cccc(O[C@@H]3O[C@H](CO)[C@@H](O)[C@H](O)[C@H]3O)c1C2=O | x | x | 30 | 80* | 34
Cc1ccc2oc(C(=O)N3CCC(N4CCSCC4)CC3)c(C)c2c1 | -11 | -5 | 1 | 35* | -13
C[C@@H]1CCCCO[C@@H](CN(C)S(=O)(=O)c2ccc(F)cc2)[C@@H](C)CN([C@H](C)CO)C(=O)c2cc(NC(=O)c3ccccc3)ccc2O1 | -1 | -2 | 17 | x | x
Oc1c(C=Nc2ccccc2)sc(=S)n1Cc1ccccc1 | -3 | 11 | 8 | -7 | x
Cc1cc(-n2c(C)cc(C(=O)CSc3nnnn3-c3ccccc3)c2C)no1 | 1 | -2 | 12 | -8 | x
Cc1cc(Cl)ccc1OCC(=O)Nc1ccccc1C(=O)N1CCOCC1 | 2 | 1 | 3 | -3 | x
Cc1nc2ccc(NC(=O)c3cc(S(=O)(=O)N4CCOCC4)ccc3C)cc2s1 | 1 | -1 | 4 | -1 | x
O=C(CNC(=O)/C=C/c1ccco1)N=Nc1c(O)[nH]c2ccccc12 | -1 | 3 | 28 | 51* | 39
CC(=O)n1cc(N(C(=O)CCl)c2ccc([N+](=O)[O-])cc2)c2ccccc21 | 11 | 1 | 0 | 48* | 41
COc1cccc(NC(=O)NC2CCN(Cc3nnnn3Cc3ccc4c(c3)OCO4)CC2)c1 | 7 | -2 | 1 | -4 | x
COCCn1c(=O)c2c(nc3n2CC(C)CN3Cc2ccccc2)n(C)c1=O (configuration not stated) | -2 | -2 | -4 | -4 | x
COc1cccc(-c2sc3ccc(OC)cc3c2-c2ccc(OCCN(C)C)cc2)c1 | 21 | -5 | 4 | -3 | x
CN(C)c1nc(SCC(=O)Nc2ccccc2)nc(N2CCOCC2)n1 | 0 | 1 | 3 | 6 | x
CCc1nnc(NC(=O)c2cc(Cl)ccn2)s1 | 1 | 5 | 17 | 5 | x
COc1cc(/C=C(\C(=O)O)c2ccc(S(=O)(=O)N3CCCC3)s2)ccc1OCCC(C)C | -14 | 0 | 16 | 2 | x
CC(C)c1nc2oc3c(NCCO)ncnc3c2c2c1COC(C)(C)C2 | 3 | -1 | 56 | 46* | 66
Cc1ccc2c(c1)N(CC(=O)N1CCCC1)C(=O)c1cccnc1O2 | 2 | 1 | -2 | -5 | x
CCOc1ccc(C(C)NC(=S)NC2CCCCC2)cc1OCC (configuration not stated) | -2 | 4 | 6 | 7 | x
COc1ccc(Cl)cc1NC(=O)CN(C)C1CCS(=O)(=O)C1 (configuration not stated) | 0 | 3 | 1 | -3 | x
CCOC(=O)c1sc2nc(CN3CCN(c4cccc(C(F)(F)F)c4)CC3)[nH]c(=O)c2c1C | 3 | 0 | 4 | -10 | x
Cc1cc(C)n2nc(SCc3nnc(SCc4ccccc4C)s3)nc2n1 | 2 | -5 | 7 | 53* | 69
COc1cccc(-n2c(N)c(C(=O)Nc3c(C)n(C)n(-c4ccccc4)c3=O)c3nc4ccccc4nc32)c1 | 3 | -19 | 31 | 36* | 28
SMILES | ABHD5 PLIN5 PPI | Granule exo inh | PfGluPho inh | HKDC1 inhibitor | HKDC1 act conf2
Cn1c2ccccc2c2nnc(SCC(=O)NCc3ccoc3)nc21 | 9 | 3 | 1 | 5 | x
COc1ccc(OC)c(/C=N/Nc2nc(C)cc(=O)[nH]2)c1 | -1 | 38 | -7 | 8 | x
NC(=S)N=Nc1c(O)cc(O)c2[nH]c(=O)ccc12 | 29* | 2 | 93* | 35* | 27
Cc1ccc2oc(=O)c3cnn(CC(=O)N4CCCCC4C)c3c2c1 (configuration not stated) | -2 | 0 | -30 | -12 | x
Cc1ccc2oc(=O)c3cnn(CC(=O)N4CCc5ccccc5C4)c3c2c1 | 4 | -1 | -49 | -40 | -51*
C[C@H](CO)N1C[C@H](C)[C@@H](CN(C)S(=O)(=O)c2cccs2)Oc2ccc(NS(=O)(=O)c3ccc(F)cc3)cc2C1=O | -2 | 7 | -6 | -3 | x
CCCC(=O)OCCNc1cc(SCc2ccco2)c2nonc2c1[N+](=O)[O-] | 14 | -4 | 46 | 8 | x
O=C(O)c1ccc(N2C(=O)/C(=C/c3ccc(-c4ccc([N+](=O)[O-])cc4)o3)C=C2c2ccccc2)cc1 | 6 | 56* | 25 | 43* | 1
COc1ncnc2c1ncn2CCCNCCCN1CCCC1=O | 10 | 3 | 5 | x | x
CC(C)CNC(=O)COC(=O)CNC(=O)c1cc(Cl)cc([N+](=O)[O-])c1 | -3 | 5 | 15 | -52 | -24
CCOc1ccc(/C=C2/SC(=S)N(CCC(=O)Nc3ccc(C(=O)O)cc3)C2=O)cc1 | -1 | 5 | -25 | 43* | -42*
Nc1nonc1-n1nnc(C(=O)N/N=C/c2ccc(F)cc2)c1-c1ccc2c(c1)OCO2 | 13 | -2 | -4 | -4 | x
O=C(Nc1ccc(OC(F)F)cc1)c1ccccn1 | -2 | -9 | -3 | -1 | x
COCOCCn1cc(CN2CCS(=O)(=O)N(Cc3ccc(-c4cccc(CO)c4)cc3)C(C)C2=O)nn1 (configuration not stated) | -3 | 23 | 0 | x | x
O=[N+]([O-])c1ccc2[nH]cc(S(=O)(=O)N3CCN(c4cccc(Cl)c4)CC3)c2c1 | -3 | 21 | 8 | -2 | x
CCN(CC)Cc1cc(O)c(CN(CC)CC)cc1O | 11 | 0 | 76* | 47* | 41
CCn1cc(C(=O)O)c(=O)c2cc(F)c(N3CCN(C(=S)Nc4ccccc4OC)CC3)cc21 | -8 | 1 | 4 | -6 | x
CN(Cc1ccccc1)C(=O)COC(=O)CCN1C(=O)C2CC=CCC2C1=O (configuration not stated) | -4 | 0 | 2 | 1 | x
Cn1cnc([N+](=O)[O-])c1Sc1ccc(Br)cc1 | 6 | -2 | -7 | -58 | -7
CC(=O)n1cc(N(C(=O)CCl)c2ccccc2)c2ccccc21 | 4 | -7 | -1 | 35 | 9
Cc1cc2cc(CCNC(=O)c3cccc([N+](=O)[O-])c3)c(=O)[nH]c2cc1C | -1 | 0 | 9 | 40* | 16
COc1ccc(-c2oc(NC(=O)CCl)c(C#N)c2-c2ccc(OC)cc2)cc1 | 6 | 3 | -30 | 46* | 21
CCCOC1CCCN(C(=O)CCc2nnc(CCCCc3ccccc3)o2)C1 (configuration not stated) | 2 | -2 | -8 | -5 | x
COc1ccc(C(=O)/C=C/Sc2nc3ccccc3o2)cc1 | 5 | 31 | 27 | 38* | 4
COc1ccc2[nH]c3c(c2c1)CCNC3=O | 5 | 3 | 10 | 0 | x
CC(C)c1nc2oc3c(=O)[nH]cnc3c2c2c1COC(C)(C)C2 | 1 | 3 | 32 | 36* | 48

Screening results from PubChem BioAssay.
